Laboratory results from ChEMBL document CHEMBL1155764, “Cytotoxicity of Rhamnosylanthraquinones and Rhamnosylanthrones from Rhamnus nepalensis” (J Nat Prod, 2001).

Experiments:
[1] = test system: KB; assay: Cytotoxicity against human KB cells; type: functional, cell-based
[2] = test system: Mus musculus; assay: Toxicity in mouse P388 cells xenografted CDF1 mouse assessed as survival time at 5 mg/kg, ip; type: organism-based; set-up: dose 5 mg/kg, route intraperitoneal; conditions: in vivo
Summary of the method: (§1)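 Two CDF1 mice per dose received P388 leukaemia cells intravenously, then a single intraperitoneal injection of the compound at 10, 5 or 2.5 mg/kg. The read-out was survival time in days after injection, compared with the average survival of the grafted mice.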

[3] = test system: Mus musculus; assay: Toxicity in mouse P388 cells xenografted CDF1 mouse assessed as survival time at 2.5 mg/kg, ip; type: organism-based; set-up: dose 2.5 mg/kg, route intraperitoneal; conditions: in vivo; summary of the method: as §1
[4] = test system: Mus musculus; assay: Toxicity in mouse P388 cells xenografted CDF1 mouse assessed as survival time at 10 mg/kg, ip; type: organism-based; set-up: dose 10 mg/kg, route intraperitoneal; conditions: in vivo; summary of the method: as §1
[5] = Homo sapiens, KB, read-out: IC50

SMILES	IC50 [1, 5]	also measured
CC(=O)O[C@@H]1[C@@H](O)[C@H](C)O[C@@H](Oc2cc(O)c3c(c2)[C@H]([C@H]2c4cc(C)cc(O)c4C(=O)c4c(O)cc(O)cc42)c2cc(C)cc(O)c2C3=O)[C@@H]1OC(C)=O	1.3 µM	
CC(=O)O[C@@H]1[C@@H](O)[C@H](C)O[C@@H](Oc2cc(O)c3c(c2)[C@H]([C@@H]2c4cc(C)cc(O)c4C(=O)c4c(O)cc(O[C@@H]5O[C@@H](C)[C@H](O)[C@@H](OC(C)=O)[C@H]5OC(C)=O)cc42)c2cc(C)cc(O)c2C3=O)[C@@H]1OC(C)=O	2.5 µM	
CC(=O)O[C@@H]1[C@@H](O)[C@H](C)O[C@@H](Oc2cc(O)c3c(c2)[C@@H]([C@H]2c4cc(C)cc(O)c4C(=O)c4c(O)cc(O)cc42)c2cc(C)cc(O)c2C3=O)[C@@H]1OC(C)=O	0.8 µM	
CC(=O)O[C@@H]1[C@@H](O)[C@H](C)O[C@@H](Oc2cc(O)c3c(c2)[C@H]([C@H]2c4cc(C)cc(O)c4C(=O)c4c(O)cc(O[C@@H]5O[C@@H](C)[C@H](O)[C@@H](OC(C)=O)[C@H]5OC(C)=O)cc42)c2cc(C)cc(O)c2C3=O)[C@@H]1OC(C)=O	0.9 µM	
Cc1cc(O)c2c(c1)[C@@H]([C@H]1c3cccc(O)c3C(=O)c3c(O)cc(C)cc31)c1cc(O)cc(O)c1C2=O	1.8 µM	
Cc1cc(O)c2c(c1)[C@H]([C@@H]1c3cc(C)cc(O)c3C(=O)c3c(O)cc(O)cc31)c1cccc(O)c1C2=O	3.4 µM	
CC(=O)O[C@H]1[C@H](Oc2cc(O)c3c(c2)C(=O)c2cc(C)cc(O)c2C3=O)O[C@@H](C)[C@H](O)[C@H]1O		IC50 ([1]; kb): Not Active
Cc1cc(O)c2c(c1)[C@H]([C@H]1c3cccc(O)c3C(=O)c3c(O)cc(C)cc31)c1cccc(O)c1C2=O	0.2 µM	
CC(=O)O[C@@H]1[C@@H](O)[C@H](C)O[C@@H](Oc2cc(O)c3c(c2)C(=O)c2cc(C)cc(O)c2C3=O)[C@@H]1OC(C)=O	1.9 µM	
Cc1cc(O)c2c(c1)[C@H]([C@H]1c3cc(C)cc(O)c3C(=O)c3c(O)cc(O)cc31)c1cc(O)cc(O)c1C2=O	2.5 µM	
CC(=O)O[C@@H]1[C@@H](OC(C)=O)[C@H](Oc2cc(O)c3c(c2)C(C(C)=O)c2cc(C)cc(O)c2C3=O)O[C@@H](C)[C@H]1OC(C)=O (some centres not stated)	0.07 µM	
CC(=O)O[C@@H]1[C@@H](O)[C@H](C)O[C@@H](Oc2cc(O)c3c(c2)[C@H]([C@H]2c4cc(C)cc(O)c4C(=O)c4c(O)cc(O[C@@H]5O[C@@H](C)[C@H](OC(C)=O)[C@@H](O)[C@H]5OC(C)=O)cc42)c2cc(C)cc(O)c2C3=O)[C@@H]1OC(C)=O	0.8 µM	
CC(=O)O[C@@H]1[C@@H](O)[C@H](C)O[C@@H](Oc2cc(O)c3c(c2)[C@H]([C@@H]2c4cc(C)cc(O)c4C(=O)c4c(O)cc(O[C@@H]5O[C@@H](C)[C@H](OC(C)=O)[C@@H](O)[C@H]5OC(C)=O)cc42)c2cc(C)cc(O)c2C3=O)[C@@H]1OC(C)=O	1.2 µM	
CC(=O)O[C@@H]1[C@@H](O)[C@H](C)O[C@@H](Oc2cc(O)c3c(c2)[C@@H]([C@@H]2c4cc(C)cc(O)c4C(=O)c4c(O)cc(O[C@@H]5O[C@@H](C)[C@H](OC(C)=O)[C@@H](O)[C@H]5OC(C)=O)cc42)c2cc(C)cc(O)c2C3=O)[C@@H]1OC(C)=O	1 µM	
CC(=O)O[C@@H]1[C@@H](O)[C@H](C)O[C@@H](Oc2cc(O)c3c(c2)[C@@H]([C@@H]2c4cc(C)cc(O)c4C(=O)c4c(O)cc(O)cc42)c2cc(C)cc(O)c2C3=O)[C@@H]1OC(C)=O	3.3 µM	
CC(=O)O[C@@H]1[C@@H](O)[C@H](C)O[C@@H](Oc2cc(O)c3c(c2)[C@H]([C@@H]2c4cc(C)cc(O)c4C(=O)c4c(O)cc(O)cc42)c2cc(C)cc(O)c2C3=O)[C@@H]1OC(C)=O	4.5 µM	
CC(=O)O[C@@H]1[C@@H](OC(C)=O)[C@H](C)O[C@@H](Oc2cc(O)c3c(c2)C(=O)c2cc(C)cc(O)c2C3=O)[C@@H]1OC(C)=O		IC50 ([1]; kb): Not Active
Cc1cc(O)c2c(c1)[C@H]([C@@H]1c3cccc(O)c3C(=O)c3c(O)cc(C)cc31)c1cccc(O)c1C2=O	1.2 µM	
Cc1cc(O)c2c(c1)[C@H]([C@H]1c3cc(C)cc(O)c3C(=O)c3c(O)cc(O)cc31)c1cccc(O)c1C2=O	1.4 µM	
Cc1cc(O)c2c(c1)[C@@H]([C@H]1c3cc(C)cc(O)c3C(=O)c3c(O)cc(O)cc31)c1cc(O)cc(O)c1C2=O	1.1 µM	
Cc1cc(O)c2c(c1)[C@@H]([C@H]1c3cc(C)cc(O)c3C(=O)c3c(O)cc(O)cc31)c1cccc(O)c1C2=O	1.2 µM	
CC(=O)O[C@@H]1[C@@H](O)[C@H](C)O[C@@H](Oc2cc(O)c3c(c2)C(=O)c2cc(C)cc(O)c2C3=O)[C@@H]1O		IC50 ([1]; kb): Not Active
Cc1cc(O)c2c(c1)C(=O)c1cccc(O)c1C2=O [CHRYSOPHANOL]		IC50 ([1]; kb): Not Active
COc1cccc2c1C(=O)c1c(O)c3c(c(O)c1C2=O)C[C@@](O)(C(=O)CO)C[C@@H]3O[C@H]1C[C@H](N)[C@H](O)[C@H](C)O1 [DOXORUBICIN]	0.2 µM	
Cc1cc(O)c2c(c1)Cc1cc(O)cc(O)c1C2=O [EMODIN ANTHRONE]	3.9 µM	
Cc1cc(O)c2c(c1)C(=O)c1cc(O)cc(O)c1C2=O [EMODIN]		IC50 ([1]; kb): Not Active
CC(=O)Oc1cc(C)cc2c1C(=O)c1c(OC(C)=O)cc(O[C@@H]3O[C@@H](C)[C@H](OC(C)=O)[C@@H](OC(C)=O)[C@H]3OC(C)=O)cc1C2=O [FRANGULIN A PERACETATE]		IC50 ([1]; kb): Not Active
COc1cc(O)c2c(c1)C(=O)c1cc(C)cc(O)c1C2=O [PHYSCION]		IC50 ([1]; kb): Not Active
CC(=O)O[C@@H]1[C@@H](O)[C@H](C)O[C@@H](Oc2cc(O)c3c(c2)Cc2cc(C)cc(O)c2C3=O)[C@@H]1OC(C)=O [PRINOIDIN]	0.045 µM	Survival [2]: 4 days; Survival [3]: 7 days; Survival [4]: 2 days
